Assays:
[1] = test system: DRG neurons from Mrg KO mice; assay: Calcium imaging, DRG neurons from Mrg KO mice; format: cell-based, mouse; conditions: capsaicin 0.5 μM, positive control, after JHU58
Procedure, shortened: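 Mrg KO mice: 845 kb chromosome 7 deletion covering 12 Mrg genes incl. MrgC11, backcrossed to C57BL/6 at least five generations. DRGs from 3–4-week-old mice were enzyme-dissociated at 37°C, plated on poly-D-lysine/laminin coverslips, and used within 24 h. Fura-2 AM loading for 30 min in the dark at room temperature; 340/380 nm ratio imaging; bath drug application; experimenter blinded to genotype.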

[2] = test system: pain / nociception; conditions: cited from earlier work
[3] = test system: SNL rats (mechanical hypersensitivity); assay: Paw withdrawal threshold; format: in vivo, rat; conditions: intrathecal FMRFamide 2 mM, 10 μl, n=7, 30 and 60 minutes
Procedure, shortened: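 Male Sprague-Dawley rats (200–350 g) had the left L5 spinal nerve ligated with 6-0 silk and cut distally. They were tested 4–5 weeks later via an intrathecal PE-10 catheter inserted through the atlanto-occipital membrane, with compound diluted in saline. Ipsilateral plantar PWT was measured by the up-down method (von Frey 0.38–13.1 g, 4–6 s) using the Dixon formula. Tests ran in the morning, blinded.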

[4] = test system: rats (lower limbs); assay: Motor paralysis after intrathecal injection; format: in vivo, rat; conditions: intrathecal lidocaine 400 μg/20 μl

Compound: COc1cc(CNC(=O)CCCC/C=C/C(C)C)ccc1O [capsaicin]
- DRG neurons from Mrg KO mice with an increase in [Ca2+]i [1]: 32%
- Effect on pain, peripheral versus central application ([2]; capsaicin): induces burning pain in the periphery, but it inhibits pain when applied centrally

Compound: γ^2-MSH
- Effect on nociception (acute and inflammatory pain models) ([2]; systemic and intrathecal injections): produce pronociceptive effects in acute pain models and contribute to heat hyperalgesia in an inflammatory pain model

Compound: FMRFamide
- Mechanical hypersensitivity, ipsilateral PWT [3]: inhibited mechanical hypersensitivity in the ipsilateral hindpaw of SNL rats

Compound: CCN(CC)CC(=O)Nc1c(C)cccc1C [lidocaine]
- Motor paralysis of the lower limbs [4]: temporary motor paralysis of the lower limbs
